Assay [1] deals with T1, Heat shock factor protein 1 (Homo sapiens, UniProt Q00613).
T1 sequence (Q00613 whole entry): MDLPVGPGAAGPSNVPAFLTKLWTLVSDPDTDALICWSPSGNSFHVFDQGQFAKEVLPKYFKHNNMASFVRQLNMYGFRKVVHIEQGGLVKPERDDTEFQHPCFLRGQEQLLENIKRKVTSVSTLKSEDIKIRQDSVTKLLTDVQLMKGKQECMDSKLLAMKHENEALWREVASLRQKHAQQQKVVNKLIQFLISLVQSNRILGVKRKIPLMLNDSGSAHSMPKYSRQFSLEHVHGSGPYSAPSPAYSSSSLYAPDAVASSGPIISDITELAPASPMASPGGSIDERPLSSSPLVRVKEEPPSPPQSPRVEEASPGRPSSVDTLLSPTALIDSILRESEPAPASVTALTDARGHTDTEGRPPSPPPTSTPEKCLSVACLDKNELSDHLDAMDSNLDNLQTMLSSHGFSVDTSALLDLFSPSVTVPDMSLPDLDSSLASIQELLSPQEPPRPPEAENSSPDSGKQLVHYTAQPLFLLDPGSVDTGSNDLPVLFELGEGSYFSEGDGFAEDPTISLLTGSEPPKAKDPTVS
The experiment in a line: Amplification of HSF1 transcriptional activity in human heat shock-induced HeLa cells assessed as granule formation treated 1 hr before heat shock challenge measured after 2 hrs without recovery time by immunocytochemical staining. In a few lines:
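HeLa cells given compound 1 h before mild heat shock at 41 °C for 2 h, no recovery; compound diluted 200-fold, 0.3 to 80 µM. Unstressed control plates kept at 37 °C for 3 h. HSF1 immunocytochemical staining, imaged at 10×.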

The target of assay [2] is T1, Heat shock factor protein 1. Briefly: Amplification of HSF1 transcriptional activity in human HeLa cells assessed as granule formation pretreated for 3 hrs by immunocytochemical staining. The method, boiled down: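 HeLa cells pretreated with compound 1 h, then mild heat shock 41 °C for 2 h, no recovery; control arm pretreated 3 h at 37 °C without heat shock. Compound diluted 200-fold, 0.3 to 80 µM range.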

Assay [3] is described as follows: Amplification of HSF1 transcriptional activity in human heat shock-induced HeLa cells assessed as granule formation treated 1 hr before heat shock challenge measured after 2 hrs without recovery time by immunocytochemical staining.

We go through 23 compounds from BindingDB's records for doi:10.1016/j.bmcl.2009.05.073 (Cytrx, 2009).

For the compound `C=c1c(O)c(O)cc2c1=CC=C1[C@@]2(C)CC[C@@]2(C)[C@@H]3C[C@](C)(C(=O)O)CC[C@]3(C)CC[C@]12C`, the EC50 in assay [1] was 1.1 µM; in assay [2] it was 2.6 µM.

In the case of `CCCCn1nc(-c2ncc[nH]2)nc2c(=O)n(C)c(=O)nc1-2` [1-butyl-3-(1H-imidazol-2-yl)-6-methylpyrimido[5,4-e][1,2,4]triazine-5,7(1H,6H)-dione], in assay [3], the EC50 is 7.7 µM.

For the compound `CCCCn1nc(-c2ccc(C)o2)[n+]([O-])c2c(=O)n(C)c(=O)nc1-2` [1-butyl-6-methyl-3-(5-methylfuran-2-yl)-5,7-dioxo-1,5,6,7-tetrahydropyrimido[5,4-e][1,2,4]triazine 4-oxide], the EC50 in assay [3] turned out to be 10 µM.

On to `CCCCn1nc(-c2ccc(C)o2)nc2c(=O)n(C)c(=O)nc1-2` [1-butyl-6-methyl-3-(5-methylfuran-2-yl)pyrimido[5,4-e][1,2,4]triazine-5,7(1H,6H)-dione], for which the EC50 in assay [3] came to 9.9 µM.

Take `CCCCn1nc(-c2ccc(C)s2)[n+]([O-])c2c(=O)n(C)c(=O)nc1-2` [1-butyl-6-methyl-3-(5-methylthiophen-2-yl)-5,7-dioxo-1,5,6,7-tetrahydropyrimido[5,4-e][1,2,4]triazine 4-oxide]: the EC50 in assay [3] was 8.6 µM.

Consider `CCCCn1nc(-c2ccc(C)s2)nc2c(=O)n(C)c(=O)nc1-2` [1-butyl-6-methyl-3-(5-methylthiophen-2-yl)pyrimido[5,4-e][1,2,4]triazine-5,7(1H,6H)-dione], for which, in assay [3], the EC50 is 16.8 µM.

Consider `CCCCn1nc(-c2ccc3ccccc3n2)nc2c(=O)n(C)c(=O)nc1-2` [1-butyl-6-methyl-3-(quinolin-2-yl)pyrimido[5,4-e][1,2,4]triazine-5,7(1H,6H)-dione], for which, in assay [3], the EC50 amounted to 2.5 µM.

Take `CCCCn1nc(-c2nccs2)nc2c(=O)n(C)c(=O)nc1-2` [1-butyl-6-methyl-3-(thiazol-2-yl)pyrimido[5,4-e][1,2,4]triazine-5,7(1H,6H)-dione]: in assay [3], the EC50 was 2.1 µM.

`CCCCn1nc(-c2ccccc2)nc2c(=O)n(C)c(=O)nc1-2` [1-butyl-6-methyl-3-phenylpyrimido[5,4-e][1,2,4]triazine-5,7(1H,6H)-dione]: the EC50 in assay [3] amounted to 14.8 µM.

For the compound `CCn1nc(-c2ncc[nH]2)nc2c(=O)n(C)c(=O)nc1-2` [1-ethyl-3-(1H-imidazol-2-yl)-6-methylpyrimido[5,4-e][1,2,4]triazine-5,7(1H,6H)-dione], the EC50 in assay [3] is 39.8 µM.

Regarding `CCn1nc(-c2ccco2)nc2c(=O)n(C)c(=O)nc1-2` [1-ethyl-3-(furan-2-yl)-6-methylpyrimido[5,4-e][1,2,4]triazine-5,7(1H,6H)-dione], the EC50 in assay [3] came to 10.1 µM.

Consider `CCn1nc(-c2ccc[nH]2)nc2c(=O)n(C)c(=O)nc1-2` [1-ethyl-6-methyl-3-(1H-pyrrol-2-yl)pyrimido[5,4-e][1,2,4]triazine-5,7(1H,6H)-dione], for which the EC50 in assay [3] came out at 35 µM.

`CCn1nc(-c2ccc(C)o2)[n+]([O-])c2c(=O)n(C)c(=O)nc1-2` [1-ethyl-6-methyl-3-(5-methylfuran-2-yl)-5,7-dioxo-1,5,6,7-tetrahydropyrimido[5,4-e][1,2,4]triazine 4-oxide]: the EC50 in assay [3] was determined as 20.6 µM.

In the case of `CCn1nc(-c2ccc(C)o2)nc2c(=O)n(C)c(=O)nc1-2` [1-ethyl-6-methyl-3-(5-methylfuran-2-yl)pyrimido[5,4-e][1,2,4]triazine-5,7(1H,6H)-dione], the EC50 in assay [3] worked out at 46.3 µM.

`CCn1nc(-c2ccc(C)s2)[n+]([O-])c2c(=O)n(C)c(=O)nc1-2` [1-ethyl-6-methyl-3-(5-methylthiophen-2-yl)-5,7-dioxo-1,5,6,7-tetrahydropyrimido[5,4-e][1,2,4]triazine 4-oxide]: the EC50 in assay [3] was 11.6 µM.

As to `CCn1nc(-c2ccc(C)s2)nc2c(=O)n(C)c(=O)nc1-2` [1-ethyl-6-methyl-3-(5-methylthiophen-2-yl)pyrimido[5,4-e][1,2,4]triazine-5,7(1H,6H)-dione], in assay [3], the EC50 was 17.3 µM.

On to `CCn1nc(-c2cccs2)nc2c(=O)n(C)c(=O)nc1-2` [1-ethyl-6-methyl-3-thiophen-2-yl-pyrimido[5,4-e][1,2,4]triazine-5,7-dione], for which the EC50 in assay [3] stood at 5.1 µM.

With `CCn1nc(-c2ccc[nH]2)[n+]([O-])c2c(=O)n(C)c(=O)nc1-2` [1-ethyl-6-methyl-5,7-dioxo-3-(1H-pyrrol-2-yl)-1,5,6,7-tetrahydropyrimido[5,4-e][1,2,4]triazine 4-oxide], in assay [3], the EC50 came out at 24.7 µM.

With `CCCCn1nc(-c2nc3ccccc3[nH]2)nc2c(=O)n(C)c(=O)nc1-2` [3-(1H-benzo[d]imidazol-2-yl)-1-butyl-6-methylpyrimido[5,4-e][1,2,4]triazine-5,7(1H,6H)-dione], the EC50 in assay [3] worked out at 40.8 µM.

Regarding `Cn1c(=O)nc2n(Cc3ccc(F)cc3)nc(-c3nc4ccccc4s3)nc-2c1=O` [3-(benzo[d]thiazol-2-yl)-1-(4-fluorobenzyl)-6-methylpyrimido[5,4-e][1,2,4]triazine-5,7(1H,6H)-dione], the EC50 in assay [3] came to 14 µM.

Take `Cn1c(=O)nc2n(Cc3ccccc3)nc(-c3nc4ccccc4s3)nc-2c1=O` [3-(benzo[d]thiazol-2-yl)-1-benzyl-6-methylpyrimido[5,4-e][1,2,4]triazine-5,7(1H,6H)-dione]: the EC50 in assay [3] stood at 4.1 µM.

As for `CC(C)Cn1nc(-c2nc3ccccc3s2)nc2c(=O)n(C)c(=O)nc1-2` [3-(benzo[d]thiazol-2-yl)-1-isobutyl-6-methylpyrimido[5,4-e][1,2,4]triazine-5,7(1H,6H)-dione], the EC50 in assay [3] turned out to be 1.3 µM.

As for `CC(C)CCn1nc(-c2nc3ccccc3s2)nc2c(=O)n(C)c(=O)nc1-2` [3-(benzo[d]thiazol-2-yl)-1-isopentyl-6-methylpyrimido[5,4-e][1,2,4]triazine-5,7(1H,6H)-dione], the EC50 in assay [3] was determined as 2.5 µM.

What is called EC50 is the concentration at which the effect is half-maximal.
